Results from ChEMBL document CHEMBL4265981, “Design, synthesis, and biological evaluation of novel pan agonists of FFA1, PPARγ and PPARδ” (Eur J Med Chem, 2018).

Assays:
[1] = target: T1, Free fatty acid receptor 1 (Homo sapiens, UniProt O14842); assay: Agonist activity at human FFA1 expressed in CHO cells assessed as increase in intracellular Ca2+ flux after 1 hr by Fluo4-AM dye based FLIPR assay; format: functional, cell-based
Procedure, shortened: (§1)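 CHO cells stably expressing human FFA1, seeded 16 h at 37 °C, washed with HBSS, then loaded 1 h at 37 °C with Fluo 4-AM (2.5 μg/mL), 2.5 mmol/L probenecid and 0.1% fatty acid-free BSA. Intracellular Ca2+ flux read by FLIPR after compound addition at various concentrations.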

[2] = target: T2, Peroxisome proliferator-activated receptor alpha (Homo sapiens, UniProt Q07869); assay: Agonist activity at human GAL4 fused PPARalpha-LBD expressed in human HepG2 cells after 18 hrs by luciferase reporter gene assay; format: cell-based
T2 sequence (Q07869 whole entry): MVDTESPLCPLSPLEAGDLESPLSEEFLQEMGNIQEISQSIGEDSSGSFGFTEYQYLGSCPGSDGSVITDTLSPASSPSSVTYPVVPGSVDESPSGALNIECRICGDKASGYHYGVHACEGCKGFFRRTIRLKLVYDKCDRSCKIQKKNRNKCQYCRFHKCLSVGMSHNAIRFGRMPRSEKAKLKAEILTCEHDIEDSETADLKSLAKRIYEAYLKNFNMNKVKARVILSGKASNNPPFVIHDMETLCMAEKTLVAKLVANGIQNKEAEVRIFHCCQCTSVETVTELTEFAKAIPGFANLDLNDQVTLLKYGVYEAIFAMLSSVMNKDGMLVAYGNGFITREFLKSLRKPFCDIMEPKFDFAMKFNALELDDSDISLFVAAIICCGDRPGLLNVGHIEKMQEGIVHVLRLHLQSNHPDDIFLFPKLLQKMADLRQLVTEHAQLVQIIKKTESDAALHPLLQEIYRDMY
Procedure, shortened: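 HepG2 cells plated 1 day ahead in antibiotic-free MEM, then run by the same GAL4 protocol: pBIND-PPAR construct plus pG5Luc reporter transfection, 18 h compound exposure at various concentrations. Firefly/renilla luciferase ratio scaled between no-compound and reference-agonist controls. EC50 is the mean of three determinations.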

[3] = target: T3, Peroxisome proliferator-activated receptor gamma (Homo sapiens, UniProt P37231); assay: Agonist activity at human GAL4 fused PPARgamma-LBD expressed in HEK293 cells after 18 hrs by luciferase reporter gene assay; format: cell-based
T3 sequence (P37231 whole entry): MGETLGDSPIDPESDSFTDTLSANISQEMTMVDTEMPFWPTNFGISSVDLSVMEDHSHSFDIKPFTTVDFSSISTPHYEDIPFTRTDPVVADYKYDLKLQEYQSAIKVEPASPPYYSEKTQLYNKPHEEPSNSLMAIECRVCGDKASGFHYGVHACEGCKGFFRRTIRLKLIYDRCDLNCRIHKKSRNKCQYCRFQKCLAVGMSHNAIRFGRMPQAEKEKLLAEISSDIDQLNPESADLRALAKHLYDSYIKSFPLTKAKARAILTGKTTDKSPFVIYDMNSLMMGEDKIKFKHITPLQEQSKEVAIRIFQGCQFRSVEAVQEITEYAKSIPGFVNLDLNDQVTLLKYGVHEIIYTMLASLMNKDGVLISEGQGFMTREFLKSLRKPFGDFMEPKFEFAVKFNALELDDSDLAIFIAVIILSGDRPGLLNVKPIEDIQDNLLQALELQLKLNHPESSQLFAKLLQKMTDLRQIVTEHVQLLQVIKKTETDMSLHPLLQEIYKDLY
Procedure, shortened: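 HEK293 cells plated 1 day ahead in antibiotic-free DMEM, transiently transfected with pBIND-PPARγ plus pG5Luc reporter (25 ng/well each). After 24 h, compounds added at various concentrations for 18 h. Dual firefly/renilla luciferase read-out, firefly normalized to renilla. % activation scaled between no-compound control and reference agonist; EC50 is the mean of three determinations.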

[4] = target: T4, Peroxisome proliferator-activated receptor delta (Homo sapiens, UniProt Q03181); assay: Agonist activity at human GAL4 fused PPARdelta-LBD expressed in HEK293 cells after 18 hrs by luciferase reporter gene assay; format: cell-based
T4 sequence (Q03181 whole entry): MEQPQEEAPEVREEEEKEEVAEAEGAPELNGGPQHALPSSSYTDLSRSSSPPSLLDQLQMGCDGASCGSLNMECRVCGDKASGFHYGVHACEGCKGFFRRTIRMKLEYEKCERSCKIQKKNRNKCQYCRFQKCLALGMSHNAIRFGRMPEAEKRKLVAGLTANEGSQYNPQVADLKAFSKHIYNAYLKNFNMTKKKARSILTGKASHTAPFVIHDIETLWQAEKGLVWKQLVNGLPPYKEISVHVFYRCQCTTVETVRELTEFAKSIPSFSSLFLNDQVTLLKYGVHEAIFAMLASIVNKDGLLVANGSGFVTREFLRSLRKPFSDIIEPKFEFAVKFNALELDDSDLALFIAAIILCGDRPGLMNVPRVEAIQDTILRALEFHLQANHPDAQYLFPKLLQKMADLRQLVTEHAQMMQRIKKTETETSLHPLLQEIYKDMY

Mus musculus [5] = assay: Hypoglycemic activity in ICR mouse assessed as decrease in blood glucose AUC (0 to 120 mins) at 30 mg/kg, po administered 30 mins prior to glucose load by OGTT relative to control; format: functional; set-up: scale not given: the % may be the effect or the level left
Procedure, shortened: (§2)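 Male ICR mice (18–22 g), acclimatized 1 week. Single oral dose (10, 30, 100 or 20 mg/kg) in 0.5% carboxymethylcellulose/methylcellulose vehicle, given 30 min before an oral glucose load of 3 g/kg. Blood glucose measured by test strip at −30, 0, 15, 30, 60 and 120 min. AUC0–120 min compared with vehicle.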

Mus musculus [6] = assay: Hypoglycemic activity in ob/ob mouse assessed as decrease in blood glucose AUC (0 to 120 mins) at 100 mg/kg, po bid administered via gavage 30 mins prior to glucose load by OGTT relative to control; format: functional; set-up: scale not given: the % may be the effect or the level left
Procedure, shortened: (§3)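 Male ob/ob mice, six weeks old, acclimatized 1 week. Dosed by gavage twice daily for 5 days with 100 or 40 mg/kg, or with 0.5% methylcellulose vehicle. OGTT on days 0 and 5: overnight fast, dose, then oral glucose 3 g/kg 30 min later. Tail-tip blood glucose by strip at −30, 0, 15, 30, 60 and 120 min. n = 6/group, mean ± SD, Student's t test.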

Mus musculus [7] = assay: Hypoglycemic activity in ICR mouse assessed as decrease in blood glucose AUC (0 to 120 mins) at 100 mg/kg, po administered 30 mins prior to glucose load by OGTT relative to control; format: functional; set-up: scale not given: the % may be the effect or the level left; procedure, shortened: as §2
Mus musculus [8] = assay: Hypoglycemic activity in ICR mouse assessed as decrease in plasma glucose level administered orally 30 mins prior to glucose load and measured after 120 mins by OGTT; format: functional, organism-based; procedure, shortened: as §2
Mus musculus [9] = assay: Hypoglycemic activity in ob/ob mouse assessed as decrease in blood glucose AUC (0 to 120 mins) at 100 mg/kg, po bid administered via gavage for 5 days starting at 30 mins prior to glucose load by OGTT relative to control; format: functional; set-up: scale not given: the % may be the effect or the level left; procedure, shortened: as §3
Mus musculus [10] = assay: Hypoglycemic activity in ICR mouse assessed as decrease in blood glucose AUC (0 to 120 mins) at 10 mg/kg, po administered 30 mins prior to glucose load by OGTT relative to control; format: functional; set-up: scale not given: the % may be the effect or the level left; procedure, shortened: as §2
Mus musculus [11] = assay: Hypoglycemic activity in ob/ob mouse assessed as decrease in blood glucose AUC (0 to 120 mins) at 40 mg/kg, po bid administered via gavage 30 mins prior to glucose load by OGTT relative to control; format: functional; set-up: scale not given: the % may be the effect or the level left; procedure, shortened: as §3
Mus musculus [12] = assay: Hypoglycemic activity in ob/ob mouse assessed as decrease in blood glucose AUC (0 to 120 mins) at 40 mg/kg, po bid administered via gavage for 5 days starting at 30 mins prior to glucose load by OGTT relative to control; format: functional; set-up: scale not given: the % may be the effect or the level left; procedure, shortened: as §3
Mus musculus [13] = assay: Hypoglycemic activity in ICR mouse assessed as decrease in blood glucose AUC (0 to 120 mins) at 20 mg/kg, po administered 30 mins prior to glucose load by OGTT relative to control; format: functional; set-up: scale not given: the % may be the effect or the level left; procedure, shortened: as §2
[14] = target: T1, Free fatty acid receptor 1; assay: Agonist activity at FFA1 (unknown origin); format: functional; procedure, shortened: as §1

T1 sequence (O14842 whole entry): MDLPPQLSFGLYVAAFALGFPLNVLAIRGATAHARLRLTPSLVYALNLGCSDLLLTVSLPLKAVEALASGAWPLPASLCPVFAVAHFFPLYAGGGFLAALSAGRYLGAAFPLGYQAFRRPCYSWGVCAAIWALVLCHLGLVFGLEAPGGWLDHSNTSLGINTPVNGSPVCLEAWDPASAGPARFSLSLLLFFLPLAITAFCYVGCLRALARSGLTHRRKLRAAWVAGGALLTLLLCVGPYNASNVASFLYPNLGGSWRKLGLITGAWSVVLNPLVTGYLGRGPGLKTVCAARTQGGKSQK

| Structure (SMILES) | EC50 [1] [µM] | EC50 [2] [µM] | EC50 [3] [µM] | EC50 [4] [µM] | also measured |
| --- | --- | --- | --- | --- | --- |
| O=C(O)COc1ccc(OCCCOc2cccc(Cl)c2)cc1F | 8.45 | > 10 | 3.17 | 3.35 | – |
| Cc1ccccc1OCCCOc1ccc2c(c1)OCC2CC(=O)O (stereo unspecified) | > 10 | > 10 | 2.02 | 1.93 | – |
| Cc1ccc(OCCCOc2ccc3c(c2)OCC3CC(=O)O)cc1 (stereo unspecified) | 7.62 | > 10 | 1.81 | 1.95 | – |
| O=C(O)CC1COc2cc(OCCCOc3ccc(-c4ccccc4)cc3)ccc21 (stereo unspecified) | 4.26 | 7.31 | 2.97 | 1.98 | – |
| Cc1cc(OCCCOc2ccc(-c3ccccc3)cc2)ccc1OCC(=O)O | > 10 | 5.26 | 4.56 | 1.52 | – |
| Cc1cc(OCCCS(C)(=O)=O)cc(C)c1-c1cccc(COc2ccc3c(c2)OC[C@H]3CC(=O)O)c1 | – | – | – | – | Activity (Mus musculus [11]): 13.1%; Activity (Mus musculus [12]): 20.2%; Activity (Mus musculus [13]): -26.9% |
| Cc1cc(OCCCOc2cccc(Cl)c2)ccc1OCC(=O)O | > 10 | > 10 | 1.54 | 1.73 | – |
| CC#C[C@@H](CC(=O)O)c1ccc(OCCCOc2cccc(Cl)c2)cc1 | – | – | – | – | EC50 [14]: 0.01 µM |
| O=C(O)C[C@@H]1CCc2cc(OCCCOc3ccccc3)ccc21 | > 10 | > 10 | > 10 | 0.17 | – |
| O=C(O)CC1COc2cc(OCCOc3ccccc3)ccc21 (stereo unspecified) | > 10 | > 10 | 7.75 | 7.93 | – |
| Cc1cccc(OCCCOc2ccc3c(c2)OCC3CC(=O)O)c1 (stereo unspecified) | 3.59 | > 10 | 1.75 | 2.42 | – |
| CC(C)(C)c1cccc(OCCOc2ccc3c(c2)OCC3CC(=O)O)c1 (stereo unspecified) | 3.85 | > 10 | 2.03 | 9.57 | – |
| O=C(O)CC1COc2cc(OCCCOc3ccccc3)ccc21 (stereo unspecified) | > 10 | > 10 | 5.26 | 3.26 | – |
| O=C(O)CC1COc2cc(OCCCOc3ccccc3F)ccc21 (stereo unspecified) | > 10 | > 10 | 2.67 | 2.09 | – |
| O=C(O)CS(=O)(=O)c1ccc(OCCCOc2cccc(Cl)c2)cc1 | > 10 | > 10 | > 10 | > 10 | – |

Continued, in another order:

| EC50 [1] [µM] | EC50 [2] [µM] | EC50 [3] [µM] | EC50 [4] [µM] | Structure (SMILES) | also measured |
| --- | --- | --- | --- | --- | --- |
| 3.45 | > 10 | 1.67 | 2.37 | O=C(O)CC1COc2cc(OCCCOc3cccc(Br)c3)ccc21 (stereo unspecified) | – |
| 3.28 | > 10 | 1.92 | 4.56 | [2H]C([2H])(Cc1ccc(OCCCOc2cccc(Cl)c2)cc1)C(=O)O | – |
| 2.38 | > 10 | 1.43 | 1.75 | O=C(O)C[C@@H]1COc2cc(OCCCOc3cccc(Cl)c3)ccc21 | Activity (Mus musculus [5]): 8.1%; Activity (Mus musculus [6]): 7.6%; Activity (Mus musculus [7]): 18.6%; Activity (Mus musculus [8]): Dose-dependent effect; Activity (Mus musculus [9]): 17.3%; Activity (Mus musculus [10]): 1.1% |
| 3.02 | > 10 | 1.75 | 4.84 | CC(C)(C)c1cccc(OCCCOc2ccc3c(c2)OCC3CC(=O)O)c1 (stereo unspecified) | – |
| 2.76 | > 10 | 1.85 | 5.49 | O=C(O)CC1COc2cc(OCCCOc3cccc(-c4ccccc4)c3)ccc21 (stereo unspecified) | – |
| 3.07 | > 10 | 1.69 | 2.16 | O=C(O)CC1COc2cc(OCCCOc3cccc(Cl)c3)ccc21 (stereo unspecified) | – |
